{"source": "ChEMBL document CHEMBL3627626", "about": "“6-Substituted Pyrrolo[2,3-d]pyrimidine Thienoyl Regioisomers as Targeted Antifolates for Folate Receptor α and the Proton-Coupled Folate Transporter in Human Tumors” (J Med Chem, 2015)", "key": {"KB [1]": {"tested_on": "KB", "assay": "Antiproliferative activity against human KB cells expressing FRalpha/PCFT/RFC assessed as cell growth inhibition after 96 hrs by CellTiter-Blue assay", "assay_type": "functional, cell-based"}, "[2]": {"target": "T1, Trifunctional purine biosynthetic protein adenosine-3 (Homo sapiens) (UniProt P22102)", "T1 sequence (whole entry)": "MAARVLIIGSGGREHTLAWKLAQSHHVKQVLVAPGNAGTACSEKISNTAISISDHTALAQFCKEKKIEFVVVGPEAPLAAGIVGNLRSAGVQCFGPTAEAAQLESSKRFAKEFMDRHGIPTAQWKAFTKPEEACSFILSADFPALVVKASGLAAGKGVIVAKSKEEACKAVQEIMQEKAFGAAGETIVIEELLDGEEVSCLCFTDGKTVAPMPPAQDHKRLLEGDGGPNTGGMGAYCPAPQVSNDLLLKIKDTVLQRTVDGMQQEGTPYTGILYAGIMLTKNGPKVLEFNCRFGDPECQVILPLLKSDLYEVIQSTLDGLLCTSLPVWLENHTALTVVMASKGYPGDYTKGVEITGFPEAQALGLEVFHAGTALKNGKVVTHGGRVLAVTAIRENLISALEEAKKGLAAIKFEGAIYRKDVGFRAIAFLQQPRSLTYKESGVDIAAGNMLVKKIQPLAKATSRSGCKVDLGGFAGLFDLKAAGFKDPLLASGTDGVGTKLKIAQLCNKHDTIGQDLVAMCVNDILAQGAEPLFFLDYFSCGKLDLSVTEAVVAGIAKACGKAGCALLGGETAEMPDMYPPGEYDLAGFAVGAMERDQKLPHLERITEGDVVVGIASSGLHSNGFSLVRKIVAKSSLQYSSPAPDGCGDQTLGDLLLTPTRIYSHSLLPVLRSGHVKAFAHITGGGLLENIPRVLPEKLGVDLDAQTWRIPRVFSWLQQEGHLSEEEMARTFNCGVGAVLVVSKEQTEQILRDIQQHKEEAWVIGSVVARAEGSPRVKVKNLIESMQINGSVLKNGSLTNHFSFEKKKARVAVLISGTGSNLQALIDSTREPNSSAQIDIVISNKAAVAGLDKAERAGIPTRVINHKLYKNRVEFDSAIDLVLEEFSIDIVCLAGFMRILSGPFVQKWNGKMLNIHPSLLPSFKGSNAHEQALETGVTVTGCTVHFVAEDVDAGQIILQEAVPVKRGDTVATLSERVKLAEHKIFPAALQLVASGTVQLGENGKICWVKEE", "assay": "Inhibition of GARFTase in human KB cells expressing FRalpha/PCFT/RFC assessed as cell growth inhibition after 96 hrs by CellTiter-Blue assay in presence of AICA", "assay_type": "cell-based"}, "[3]": {"target": "T2, Proton-coupled folate transporter (Homo sapiens) (UniProt Q96NT5)", "T2 sequence (whole entry)": "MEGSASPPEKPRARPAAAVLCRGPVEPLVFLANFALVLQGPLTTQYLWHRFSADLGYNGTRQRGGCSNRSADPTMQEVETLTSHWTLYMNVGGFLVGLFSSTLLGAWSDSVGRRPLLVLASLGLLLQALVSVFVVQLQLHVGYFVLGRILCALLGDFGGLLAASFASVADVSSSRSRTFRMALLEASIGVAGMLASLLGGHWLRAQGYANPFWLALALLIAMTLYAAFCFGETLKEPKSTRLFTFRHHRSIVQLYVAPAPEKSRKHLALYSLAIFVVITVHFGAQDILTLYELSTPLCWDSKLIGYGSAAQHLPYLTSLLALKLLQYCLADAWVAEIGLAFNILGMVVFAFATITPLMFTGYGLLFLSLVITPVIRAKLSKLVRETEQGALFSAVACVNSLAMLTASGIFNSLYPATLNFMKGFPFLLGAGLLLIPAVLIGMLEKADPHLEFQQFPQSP", "assay": "Binding affinity to human PCFT expressed in Chinese hamster R2/PCFT4 cells assessed as intracellular drug level at 0.5 uM at 37 degC at pH 5.5 measured over 5 mins", "assay_type": "cell-based"}, "SK-OV-3": {"tested_on": "SK-OV-3", "assay": "Antitumor activity against human SKOV3 cells expressing RFC/PCFT/FRalpha xenografted in folate-deficient diet fed NCR SCID mouse assessed as delay in tumor growth at 16 mg/kg, iv administered every 4 days on day 3, 7, 11 measured twice per week", "assay_type": "functional, organism-based", "summary_of_the_method": "(§1)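 Ten-week-old female NCR SCID mice, fed a folate-deficient or standard folate-replete diet, were implanted subcutaneously and bilaterally with SKOV3 tumour fragments. Randomised at 5 mice/group. Dosed intravenously, 0.2 mL per injection, in 5% ethanol/1% Tween-80/0.5% NaHCO3 in water at pH 6.5, on days 3, 7 and 11. Tumours measured twice weekly and mice weighed daily. T/C taken on day 21; growth delay and log cell kill also reported.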"}, "R2 [4]": {"tested_on": "R2", "assay": "Cytotoxicity against PCFT-null Chinese hamster R2 cells assessed as cell growth inhibition after 96 hrs by CellTiter-Blue assay", "assay_type": "cell-based, Cricetulus griseus", "conditions": "R2, 96 h"}, "[5]": {"target": "T2, Proton-coupled folate transporter (Homo sapiens)", "assay": "Binding affinity to human PCFT expressed in Chinese hamster R2/PCFT4 cells assessed as intracellular drug transport rate at 37 degC at pH 5.5 measured over 2 mins by Lineweaver-Burk plot analysis", "assay_type": "cell-based", "summary_of_the_method": "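R2/PCFT4 CHO cells were grown as monolayers, transferred to spinner flasks, and used as suspensions (5–10 × 10⁷ cells). Uptake was quenched with ice-cold DPBS and cells were NaOH-solubilized. Results are pmol/mg protein; Kt and Vmax come from Lineweaver–Burke plots.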"}, "R2 [6]": {"tested_on": "R2", "assay": "Cellular uptake in PCFT-null Chinese hamster R2 cells at 0.5 uM at 37 degC at pH 5.5 measured over 2 mins", "assay_type": "ADME, cell-based, Cricetulus griseus", "conditions": "r2, pH 5.5, 2 min", "summary_of_the_method": "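R2/PCFT4 or PCFT-null R2 CHO cells were grown in suspension from spinner flasks. Uptake of 0.5 μM [3H]drug measured over 2 min at 37 °C in MES-buffered saline pH 5.5, with or without 10 μM unlabeled competitor. Uptake was quenched with ice-cold DPBS and cells solubilised in NaOH. Results are pmol/mg protein, mean ±SEM of three experiments.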"}, "[7]": {"target": "Folate receptor beta (Homo sapiens) (UniProt P14207)", "sequence (P14207 17-230 limits assumed)": "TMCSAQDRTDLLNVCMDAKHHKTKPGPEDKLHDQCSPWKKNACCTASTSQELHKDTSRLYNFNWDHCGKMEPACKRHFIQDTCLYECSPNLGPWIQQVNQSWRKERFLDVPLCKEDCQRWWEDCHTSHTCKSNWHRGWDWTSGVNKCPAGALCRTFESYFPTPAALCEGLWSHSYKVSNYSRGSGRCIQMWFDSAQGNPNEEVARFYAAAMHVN", "assay": "Binding affinity to human FRbeta expressed in Chinese hamster D4 cells assessed as intracellular drug level at 50 nM at 37 degC after 1 hr", "assay_type": "cell-based", "summary_of_the_method": "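D4 CHO cells (human FRβ) were acid-washed at pH 3.5, then given 50 nM [3H]drug in HBSS pH 7.4 at 37 °C for 60 min. A second acid wash removed surface-bound label to give the intracellular fraction. Cells were solubilised in NaOH, and values expressed as pmol/mg protein. Mean ±SEM of three experiments.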"}, "KB [8]": {"tested_on": "KB", "assay": "Antiproliferative activity against human KB cells expressing FRalpha/PCFT/RFC assessed as cell growth inhibition after 96 hrs by CellTiter-Blue assay in presence of 200 nM folic acid", "assay_type": "functional, cell-based"}, "Mus musculus": {"tested_on": "Mus musculus", "assay": "Toxicity in folate-deficient diet fed NCR SCID mouse xenografted with human SKOV3 cells expressing RFC/PCFT/FRalpha assessed as body weight loss at 16 mg/kg, iv administered every 4 days on day 3, 7, 11 relative to control", "assay_type": "organism-based, SK-OV-3", "conditions": "in vivo, 96 h", "summary_of_the_method": "as §1"}}, "note": "The source made the active and inactive calls. The rule behind the calls is not given here."}
{"smiles": "Nc1nc2[nH]c(CCCc3cc(C(=O)N[C@@H](CCC(=O)O)C(=O)O)cs3)cc2c(=O)[nH]1", "values": [{"measurement": "IC50", "setting": "KB [1]", "result": 0.09, "unit": "nM"}, {"measurement": "inhibition", "setting": "[2]", "result": "inactive"}, {"measurement": "Activity", "setting": "[3]", "result": "Active"}, {"measurement": "Activity", "setting": "SK-OV-3", "result": "Active"}, {"measurement": "IC50", "setting": "R2 [4]", "result": 290, "unit": "nM"}, {"measurement": "K", "setting": "[5]", "result": 0.22, "unit": "µM"}, {"measurement": "Drug uptake", "setting": "R2 [6]", "result": "Not Active"}, {"measurement": "Activity", "setting": "[7]", "result": 3.35, "unit": "pmol/mg"}, {"measurement": "IC50", "setting": "KB [8]", "result": 105, "unit": "nM"}, {"measurement": "Activity", "setting": "Mus musculus", "result": 12.1, "unit": "%"}]}
